Results on 37 sequences are retold here after the array DNA melting data of Ke et al. (doi:10.1101/2024.01.08.574731).

Data set [1] is described as follows: melting temperature; fluorescence melt of hairpins on a sequencing array, two-state fit, raised by 9.35 °C to match UV melts. The settings on record: sodium 0.088 M. In outline: (§1)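 To match UV melts, fitted temperatures were raised by 9.35 °C. These fits were bootstrapped two-state models that gave melting temperature and folding enthalpy, combined by inverse variance over four replicates. The input was normalised Cy3 fluorescence of library hairpins with annealed Cy3 and quencher oligos on a sequenced MiSeq flow cell, imaged in 50 mM Na-HEPES pH 8.0, 25 mM NaCl in 2.5 °C steps up to 60 °C.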

A short description of data set [2]: folding enthalpy; higher = less favourable; fluorescence melt of hairpins on a sequencing array, two-state fit. The following applies: sodium 0.088 M. In a few lines:
as §1

As for GCCTGCGAAAGCACCGGC ((((((....)))..))), the Tm in data set [1] was 46.6 °C. For the same sequence, the folding enthalpy in data set [2] was -18.5 kcal/mol.
In the same order, the values of GCCTGCGAAAGCACGGC ((((((....))).))) are 63.2 °C and -29.7 kcal/mol.
As for GCCTGCGAAAGCATCGGC ((((((....)))..))), in data set [1], the Tm came to 47.2 °C. Besides, the folding enthalpy in data set [2] is -19.1 kcal/mol.
With GCCTGGCGAAAGCAGGGC (((..((....))..))), in data set [1], the Tm was 65.6 °C. Moreover, in data set [2], the folding enthalpy is -26.7 kcal/mol.
As for GCCTGGCGAAAGCCCGGC (((.(((....))).))), the Tm in data set [1] amounted to 59.4 °C. Also, the folding enthalpy in data set [2] was -35.3 kcal/mol.
With GCCTGGCGAAAGCCCTGC ((..(((....)))..)), the Tm in data set [1] stood at 32.6 °C. In addition, the folding enthalpy in data set [2] was -12.2 kcal/mol.
On the same counts, the results for GCCTGGCGAAAGCCGCGC ((..(((....)))..)) are 52.3 °C and -16.8 kcal/mol.
On the same counts, the results for GCCTGGCGAAAGCCTAGC ((..(((....)))..)) are 41 °C and -12.8 kcal/mol.
In the same order, the values of GCCTGGCGAAAGCGCGGC (((..((....))..))) are 57.1 °C and -19 kcal/mol.
GCCTGGCGAAAGCTTGGC (((..((....))..))): the Tm in data set [1] was determined as 59.4 °C. The folding enthalpy in data set [2] was -26.5 kcal/mol.
On the same counts, the results for GCCTGGGGAAACCTGGGC (((..((....))..))) are 50.3 °C and -32.3 kcal/mol.
Consider GCCTGGGGAAACTCAGGC (((((.(....).))))), for which the Tm in data set [1] is 58.4 °C. For the same sequence, the folding enthalpy in data set [2] is -36 kcal/mol.
On the same counts, the results for GCCTGTACGAAAGTAGGC (((..(((....)))))) are 48.9 °C and -29.1 kcal/mol.
In the same order, the values of GCCTGTGGAAACACGGGC (((.(((....))).))) are 61.9 °C and -41 kcal/mol.
On the same counts, the results for GCCTTAACGAAAGTTGGC (((..(((....)))))) are 43.7 °C and -26.5 kcal/mol.
On to GCCTTACCGAAAGGTGGC (((..(((....)))))), for which the Tm in data set [1] is 48.8 °C. In addition, the folding enthalpy in data set [2] is -23.6 kcal/mol.
On the same counts, the results for GCCTTATCGAAAGATGGC (((..(((....)))))) are 42.6 °C and -28.7 kcal/mol.
In the same order, the values of GCCTTCCCGAAAGGGGGC (((..(((....)))))) are 47.7 °C and -17.2 kcal/mol.
In the same order, the values of GCCTTCGAAAGAAAGGGC ((((((....)))..))) are 43.1 °C and -29.4 kcal/mol.
On to GCCTTCGAAAGAAATGGC ((((((....)))..))), for which, in data set [1], the Tm amounted to 38.5 °C. For the same sequence, the folding enthalpy in data set [2] is -24.6 kcal/mol.
Turning to GCCTTCGAAAGAACCGGC ((((((....)))..))), the Tm in data set [1] is 33.9 °C. In addition, the folding enthalpy in data set [2] is -19.4 kcal/mol.
In the same order, the values of GCCTTCGAAAGAATAGGC ((((((....)))..))) are 44.8 °C and -28.8 kcal/mol.
On the same counts, the results for GCCTTCGGAAACGAAAGC ((.((((....)))).)) are 40.4 °C and -22 kcal/mol.
In the same order, the values of GCCTTCGGAAACGGAGGC ((((.((....)).)))) are 58.6 °C and -40.4 kcal/mol.
On to GCCTTGCGAAAGCAGGC (((.(((....)))))), for which, in data set [1], the Tm is 66.7 °C. The folding enthalpy in data set [2] is -24 kcal/mol.
In the same order, the values of GCCTTGCGAAAGCCACGC ((.(.((....)).).)) are 46.8 °C and -7.87 kcal/mol.
For the sequence GCCTTGCGAAAGCGACGC ((.(.((....)).).)), the Tm in data set [1] amounted to 48.2 °C. In addition, the folding enthalpy in data set [2] is -10.5 kcal/mol.
On the same counts, the results for GCCTTGCGAAAGCTCGGC (((..((....))..))) are 53.1 °C and -21.9 kcal/mol.
On the same counts, the results for GCCTTGCGAAAGCTGGGC (((..((....))..))) are 62.6 °C and -25.9 kcal/mol.
In the same order, the values of GCCTTTGAAAAAAGGC ((((((....)))))) are 59.2 °C and -32.6 kcal/mol.
On to GCCTTTGGAAACAGAGGC ((((.((....)).)))), for which the Tm in data set [1] was 48.2 °C. Also, the folding enthalpy in data set [2] was -31.1 kcal/mol.
In the same order, the values of GCGAAACTTCGC ((((....)))) are 51.1 °C and -19.9 kcal/mol.
Regarding GCGAAAGCTCGC ((((....)))), in data set [1], the Tm was determined as 56.8 °C. Further, the folding enthalpy in data set [2] is -11 kcal/mol.
In the same order, the values of GCGAAATCGAAAGATCGC (((..(((....)))))) are 47.5 °C and -28.1 kcal/mol.
On the same counts, the results for GCGAAATCTCGC ((((....)))) are 45.2 °C and -20.3 kcal/mol.
On the same counts, the results for GCGAAATTCGC ((((...)))) are 43.1 °C and -18.2 kcal/mol.
Take GCGAACCCTCGC ((((....)))): the Tm in data set [1] came to 47 °C. Further, the folding enthalpy in data set [2] was -23.2 kcal/mol.
